Data as given in ChEMBL document CHEMBL5649170, “Sustained microglial depletion with CSF1R inhibitor impairs parenchymal plaque development in an Alzheimer's disease model” (Nat Commun, 2019).

Assays:
[1] = biological target: Platelet-derived growth factor receptor beta (Homo sapiens, UniProt P09619); experiment: Inhibition of PDGFRB (unknown origin)
[2] = biological target: Protein kinase C beta type (Homo sapiens, UniProt P05771); experiment: Inhibition of PRKCB1 (unknown origin)
Mus musculus = experiment: Antialzheimer activity in 5XFAD mouse assessed as ApoE immunoreactivity by measuring APP volume per number of Thio-S positive deposits at 1200 ppm administered as rodent chow starting from 1.5 months and measured after 7 months by immunolabeling based confocal microscopic analysis (reference value: 6.415 to 29.760 microm3); type: functional; details: route po, time 5.5 months, 4015 h
[3] = Effect on Scn1b gene expression in wildtype mouse hippocampus assessed as percent change in Reads Per kilo base per Million mapped reads at 1200 ppm administered as rodent chow starting from 1.5 months and measured after 7 months by RNA-Seq analysis (reference value: 86.853 to […]); type: functional; details: route po, time 5.5 months, 4015 h
[4] = Effect on C1qa gene expression in 5XFAD mouse hippocampus at 1200 ppm administered as rodent chow starting from 1.5 months and measured after 7 months by RNA-Seq analysis (reference value: 61.868 to 70.581 RPKM); type: functional; details: route po, time 5.5 months, 4015 h
How it was run: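 WT and 5xFAD mice were treated with 1200 ppm PLX5622 chow or control chow from 1.5 to 7 months of age. Brains were microdissected into cortex, hippocampus and thalamus, and RNA was extracted from tissue powder. Whole-transcriptome RNA-Seq libraries were sequenced, with n = 4 per group per region (48 samples).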

[5] = Toxicity in wildtype mouse assessed as distance traveled at 1200 ppm administered as rodent chow for 10 to 24 weeks by Open field test (reference value: 13.381 to 26.996 meter); details: in vivo, po, time 10-24 weeks
[6] = Effect on Cx3cr1 gene expression in 5XFAD mouse thalamus at 1200 ppm administered as rodent chow starting from 1.5 months and measured after 7 months by RNA-Seq analysis (reference value: 15.006 to 17.756 RPKM); type: functional; details: route po, time 5.5 months, 4015 h
[7] = Toxicity in wildtype mouse assessed as time spent in open arm at 1200 ppm administered as rodent chow for 10 to 24 weeks by Elevated plus maze test (reference value: 8.7 to 179.9 sec); details: in vivo, po, time 10-24 weeks
[8] = biological target: Calcium/calmodulin-dependent protein kinase type II subunit delta (Homo sapiens, UniProt Q13557); experiment: Inhibition of CAMK2D (unknown origin)
Chain of Calcium/calmodulin-dependent protein kinase type II subunit delta (Q13557 whole entry): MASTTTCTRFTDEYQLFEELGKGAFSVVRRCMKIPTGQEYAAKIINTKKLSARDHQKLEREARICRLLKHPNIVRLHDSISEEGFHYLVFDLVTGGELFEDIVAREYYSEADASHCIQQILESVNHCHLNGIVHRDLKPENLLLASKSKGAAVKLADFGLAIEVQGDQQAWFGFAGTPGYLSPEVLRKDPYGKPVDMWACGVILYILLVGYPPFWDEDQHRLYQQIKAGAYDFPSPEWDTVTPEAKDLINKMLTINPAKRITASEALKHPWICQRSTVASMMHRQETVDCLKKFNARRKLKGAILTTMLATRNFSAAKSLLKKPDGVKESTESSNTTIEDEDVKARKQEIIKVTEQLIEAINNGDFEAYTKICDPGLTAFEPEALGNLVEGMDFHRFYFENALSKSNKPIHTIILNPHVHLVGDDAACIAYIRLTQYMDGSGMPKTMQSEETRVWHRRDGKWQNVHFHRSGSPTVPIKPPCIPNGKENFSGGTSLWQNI

Chain of Platelet-derived growth factor receptor beta (P09619 whole entry): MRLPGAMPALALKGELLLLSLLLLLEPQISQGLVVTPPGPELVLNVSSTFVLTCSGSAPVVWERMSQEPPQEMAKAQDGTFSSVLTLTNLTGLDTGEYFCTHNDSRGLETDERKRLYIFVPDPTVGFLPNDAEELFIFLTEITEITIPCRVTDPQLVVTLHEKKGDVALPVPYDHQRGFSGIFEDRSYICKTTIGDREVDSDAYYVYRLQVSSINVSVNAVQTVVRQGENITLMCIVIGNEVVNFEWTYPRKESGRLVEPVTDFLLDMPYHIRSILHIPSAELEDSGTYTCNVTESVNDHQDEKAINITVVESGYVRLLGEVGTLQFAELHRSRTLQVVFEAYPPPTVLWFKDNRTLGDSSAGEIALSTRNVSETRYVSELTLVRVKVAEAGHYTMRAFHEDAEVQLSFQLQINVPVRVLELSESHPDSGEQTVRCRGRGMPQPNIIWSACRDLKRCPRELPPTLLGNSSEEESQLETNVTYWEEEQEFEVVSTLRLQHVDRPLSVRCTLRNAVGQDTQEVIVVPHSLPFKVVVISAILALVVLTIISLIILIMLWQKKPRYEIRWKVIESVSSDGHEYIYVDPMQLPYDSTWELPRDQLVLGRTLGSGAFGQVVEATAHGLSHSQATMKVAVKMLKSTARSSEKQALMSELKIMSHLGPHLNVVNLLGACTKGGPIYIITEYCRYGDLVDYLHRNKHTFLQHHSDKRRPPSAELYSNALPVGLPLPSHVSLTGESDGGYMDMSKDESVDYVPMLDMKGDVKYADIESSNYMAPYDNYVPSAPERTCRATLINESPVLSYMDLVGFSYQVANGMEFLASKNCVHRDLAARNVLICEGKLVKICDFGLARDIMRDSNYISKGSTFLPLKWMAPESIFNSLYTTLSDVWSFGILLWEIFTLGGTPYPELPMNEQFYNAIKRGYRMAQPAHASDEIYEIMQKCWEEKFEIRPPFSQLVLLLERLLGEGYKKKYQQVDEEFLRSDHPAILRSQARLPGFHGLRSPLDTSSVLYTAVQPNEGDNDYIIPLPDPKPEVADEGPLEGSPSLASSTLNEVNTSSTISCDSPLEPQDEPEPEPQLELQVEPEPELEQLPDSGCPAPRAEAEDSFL
Chain of Protein kinase C beta type (P05771 whole entry): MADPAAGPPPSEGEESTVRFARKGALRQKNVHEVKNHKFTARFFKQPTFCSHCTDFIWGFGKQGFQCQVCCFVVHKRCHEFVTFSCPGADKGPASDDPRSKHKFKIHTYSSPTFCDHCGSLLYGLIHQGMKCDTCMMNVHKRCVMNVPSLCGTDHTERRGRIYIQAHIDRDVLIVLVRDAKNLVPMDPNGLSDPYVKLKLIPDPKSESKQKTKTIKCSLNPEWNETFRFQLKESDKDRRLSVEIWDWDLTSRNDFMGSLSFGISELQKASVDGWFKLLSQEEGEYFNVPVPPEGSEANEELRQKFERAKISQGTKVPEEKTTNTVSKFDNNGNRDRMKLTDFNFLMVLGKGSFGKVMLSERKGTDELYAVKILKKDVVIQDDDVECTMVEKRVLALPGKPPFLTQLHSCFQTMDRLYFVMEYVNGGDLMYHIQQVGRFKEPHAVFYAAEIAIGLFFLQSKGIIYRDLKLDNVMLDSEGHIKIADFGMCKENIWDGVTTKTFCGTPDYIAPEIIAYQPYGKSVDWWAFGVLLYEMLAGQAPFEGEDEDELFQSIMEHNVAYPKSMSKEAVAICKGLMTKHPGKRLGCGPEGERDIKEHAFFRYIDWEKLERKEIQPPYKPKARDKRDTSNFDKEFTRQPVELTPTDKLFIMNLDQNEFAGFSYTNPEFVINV

## COc1ncc(F)cc1CNc1ccc(Cc2c[nH]c3ncc(C)cc23)c(F)n1 [PLX-5622]
[1]
  IC50: > 1000 nM
[2]
  IC50: > 1000 nM
Mus musculus
  Activity: 10.459 um3
[3]
  Activity: 83.818%
[4]
  Activity: 6.689 RPKM
[5]
  Activity: 9.067 m
[6]
  Activity: 0.179 RPKM
[7]
  Time: 11.9 s
[8]
  IC50: > 1000 nM
